Experiments:
[1] = biological target: T1, NAD-dependent protein deacetylase sirtuin-1 (Homo sapiens) (UniProt Q96EB6); assay: Inhibition of human SIRT1 using fluorogenic ZMAL as substrate at 100 uM incubated for 4 hrs in the presence of beta-NAD+ as cofactor by fluorescence based microplate reader analysis relative to control
T1 sequence (whole entry): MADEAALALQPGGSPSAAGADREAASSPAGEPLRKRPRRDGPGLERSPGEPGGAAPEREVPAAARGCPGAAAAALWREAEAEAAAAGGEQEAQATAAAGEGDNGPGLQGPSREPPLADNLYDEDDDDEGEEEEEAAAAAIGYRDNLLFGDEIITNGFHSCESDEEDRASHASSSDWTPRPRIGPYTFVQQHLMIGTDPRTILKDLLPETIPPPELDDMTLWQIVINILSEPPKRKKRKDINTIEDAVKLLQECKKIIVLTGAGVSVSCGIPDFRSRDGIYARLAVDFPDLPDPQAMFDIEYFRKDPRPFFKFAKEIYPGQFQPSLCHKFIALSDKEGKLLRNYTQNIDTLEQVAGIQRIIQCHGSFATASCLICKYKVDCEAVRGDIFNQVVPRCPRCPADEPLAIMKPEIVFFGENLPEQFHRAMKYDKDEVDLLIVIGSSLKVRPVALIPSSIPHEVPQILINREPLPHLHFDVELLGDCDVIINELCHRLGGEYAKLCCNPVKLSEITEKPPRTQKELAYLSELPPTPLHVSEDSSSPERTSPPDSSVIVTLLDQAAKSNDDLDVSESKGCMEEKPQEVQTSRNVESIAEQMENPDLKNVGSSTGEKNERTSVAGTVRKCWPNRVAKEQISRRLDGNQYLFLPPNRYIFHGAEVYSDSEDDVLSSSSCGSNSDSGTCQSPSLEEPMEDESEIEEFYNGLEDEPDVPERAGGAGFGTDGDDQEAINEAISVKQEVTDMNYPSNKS
Method in brief: (§1)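 Recombinant SIRT1, SIRT2 or SIRT3 (0.5 U) in 50 mM Tris/HCl, 137 mM NaCl, 2.7 mM KCl with ZMAL 10.5 μM, β-NAD+ 500 μM and 8.3% (v/v) DMSO (final), plus compound; 4 h at 37 °C with shaking. Trypsin stop solution containing 8 mM nicotinamide added, 20 min at 37 °C, then fluorescence read. Single concentrations tested first; IC50 only for near-complete inhibitors; means of 3 experiments.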

[2] = Chemical stability of the compound in sirtuin assay buffer at pH 8.0 assessed as nicotinamide cleavage measured every 30 mins for 4 hrs by HPLC analysis; assay type: physicochemical; conditions: read-out: Activity
[3] = biological target: T2, NAD-dependent protein deacetylase sirtuin-3, mitochondrial (Homo sapiens) (UniProt Q9NTG7); assay: Inhibition of human SIRT3 using fluorogenic ZMAL as substrate at 100 uM incubated for 4 hrs in the presence of beta-NAD+ as cofactor by fluorescence based microplate reader analysis relative to control; method in brief: as §1
T2 sequence (whole entry): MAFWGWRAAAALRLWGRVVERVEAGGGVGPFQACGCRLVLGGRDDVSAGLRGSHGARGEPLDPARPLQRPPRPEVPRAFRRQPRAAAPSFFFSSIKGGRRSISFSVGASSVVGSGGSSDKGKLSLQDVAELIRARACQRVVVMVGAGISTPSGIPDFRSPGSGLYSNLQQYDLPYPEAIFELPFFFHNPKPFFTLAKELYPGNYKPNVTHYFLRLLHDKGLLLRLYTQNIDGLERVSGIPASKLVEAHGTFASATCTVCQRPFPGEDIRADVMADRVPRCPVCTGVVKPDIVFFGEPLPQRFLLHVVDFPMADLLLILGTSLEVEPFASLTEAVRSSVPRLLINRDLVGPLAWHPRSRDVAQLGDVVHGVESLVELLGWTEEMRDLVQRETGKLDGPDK

[4] = system: Photorhabdus luminescens; assay: Displacement of [32P]NAD+ from Photorhabdus luminescens TccC3hvr ART domain assessed as inhibition of ADP-ribosylation of alpha-skeletal muscle actin at 100 uM preincubated for 15 mins followed by TccC3hvr addition and measured after 6 mins by SDS-PAGE based autoradiography; conditions: time 21.0 min
Method in brief: (§2)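 α-Skeletal muscle actin 1 μM with 1 μM NAD+ plus [32P]NAD+ (0.5 μCi per sample) in G buffer (5 mM Tris-HCl, 0.2 mM CaCl2, 0.2 mM ATP, 0.5 mM DTT, pH 8.0). Compound (10, 30 or 100 μM) preincubated 15 min at 21 °C, then 70 nM TccC3hvr ART domain added; 6 min at 21 °C, stopped with SDS Laemmli buffer. SDS-PAGE (12.5%), autoradiography; % inhibition versus control.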

[5] = biological target: T1, NAD-dependent protein deacetylase sirtuin-1 (Homo sapiens); assay: Inhibition of human SIRT1 using fluorogenic ZMAL as substrate at 250 uM incubated for 4 hrs in the presence of beta-NAD+ as cofactor by fluorescence based microplate reader analysis relative to control; method in brief: as §1
[6] = biological target: T3, SIRT2 (NAD-dependent protein deacetylase sirtuin-2) (Homo sapiens, UniProt Q8IXJ6); assay: Chemical stability of the compound in sirtuin assay buffer at pH 8.0 assessed as human SIRT2 mediated nicotinamide cleavage measured upto 4 hrs in the presence of ZMAL substrate by HPLC analysis; assay type: ADME; conditions: pH 8, probe ZMAL substrate, read-out: Activity
T3 sequence (Q8IXJ6 whole entry): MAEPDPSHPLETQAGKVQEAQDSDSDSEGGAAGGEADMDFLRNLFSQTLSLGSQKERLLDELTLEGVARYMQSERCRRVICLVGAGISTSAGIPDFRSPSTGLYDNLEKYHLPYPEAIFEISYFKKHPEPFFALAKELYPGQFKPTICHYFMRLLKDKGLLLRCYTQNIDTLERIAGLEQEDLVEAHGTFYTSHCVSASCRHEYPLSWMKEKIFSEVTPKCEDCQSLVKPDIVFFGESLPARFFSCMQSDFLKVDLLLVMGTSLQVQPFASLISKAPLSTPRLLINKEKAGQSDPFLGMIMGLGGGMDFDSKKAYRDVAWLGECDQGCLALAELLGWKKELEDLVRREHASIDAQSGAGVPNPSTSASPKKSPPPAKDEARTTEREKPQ

[7] = biological target: T4, NAD-dependent protein deacetylase sirtuin-2 (Homo sapiens, UniProt Q8IXJ6); assay: Inhibition of human SIRT2 using fluorogenic ZMAL as substrate incubated for 4 hrs in the presence of beta-NAD+ as cofactor by fluorescence based microplate reader analysis; method in brief: as §1
T4 sequence (Q8IXJ6 whole entry): T3 sequence (Q8IXJ6 whole entry)

[8] = biological target: T2, NAD-dependent protein deacetylase sirtuin-3, mitochondrial (Homo sapiens); assay: Inhibition of human SIRT3 using fluorogenic ZMAL as substrate at 250 uM incubated for 4 hrs in the presence of beta-NAD+ as cofactor by fluorescence based microplate reader analysis relative to control; method in brief: as §1
[9] = system: Photorhabdus luminescens; assay: Displacement of [32P]NAD+ from Photorhabdus luminescens TccC3hvr ART domain assessed as inhibition of ADP-ribosylation of alpha-skeletal muscle actin preincubated for 15 mins followed by TccC3hvr addition and measured after 6 mins by SDS-PAGE based autoradiography; conditions: dose 10-100 µM, time 21.0 min, DDE = dose-dependent effect; method in brief: as §2
[10] = biological target: T5, NAD-dependent protein deacetylase sirtuin-2 (Homo sapiens) (UniProt Q8IXJ6); assay: Inhibition of human SIRT2 using fluorogenic ZMAL as substrate at 250 uM incubated for 4 hrs in the presence of beta-NAD+ as cofactor by fluorescence based microplate reader analysis relative to control; method in brief: as §1
T5 sequence (whole entry): T3 sequence (Q8IXJ6 whole entry)

[11] = biological target: T6, NAD-dependent protein deacetylase sirtuin-1 (Homo sapiens, UniProt Q96EB6); assay: Inhibition of human SIRT1 using fluorogenic ZMAL as substrate incubated for 4 hrs in the presence of beta-NAD+ as cofactor by fluorescence based microplate reader analysis; method in brief: as §1
T6 sequence (Q96EB6 whole entry): T1 sequence (whole entry)

[12] = biological target: T2, NAD-dependent protein deacetylase sirtuin-3, mitochondrial (Homo sapiens); assay: Inhibition of human SIRT3 using fluorogenic ZMAL as substrate at 1 mM incubated for 4 hrs in the presence of beta-NAD+ as cofactor by fluorescence based microplate reader analysis relative to control; method in brief: as §1
[13] = Chemical stability of the compound in sirtuin assay buffer at pH 8.0 assessed as nicotinamide cleavage measured every 60 mins for 4 hrs by HPLC analysis; assay type: physicochemical; conditions: read-out: Activity

inhibition [1] [%]	degraded at 4 h [2] [%]	inhibition [3] [%]	inhibition [4] [%]	inhibition [5] [%]	metabolised at 4 h [6] [%]	IC50 [7] [µM]	inhibition [8] [%]	inhibition [9]	inhibition [10] [%]	IC50 [11] [µM]	inhibition [12] [%]	degraded at 4 h [13] [%]	Compound
18	8.4	12	77	65	15.1	151	19	Dde	–	–	–	–	NC(=O)c1ccc[n+]([C@@H]2O[C@H](COP(=O)(O)OP(=O)(O)OC[C@H]3O[C@@H](n4cnc5c(N)ncnc54)[C@H](O)[C@@H]3O)[C@@H](O)[C@H]2N)c1
–	–	–	–	–	–	–	34	–	21	–	–	–	[N-]=[N+]=N[C@@H]1C([n+]2cccc(C(N)=O)c2)O[C@H](COP(=O)(O)OP(=O)(O)OC[C@H]2O[C@@H](n3cnc4c(N)ncnc43)[C@H](O)[C@@H]2O)[C@H]1O (stereo partly specified)
–	–	–	–	–	–	153	–	–	–	176	47	–	NC(=O)c1ccc[n+]([C@@H]2O[C@H](COP(=O)(O)OP(=O)(O)OC[C@H]3O[C@@H](n4cnc5c(N)ncnc54)[C@H](O)[C@@H]3O)[C@@H](O)[C@@H]2N)c1
13	–	8	–	63	4.1	118	13	–	–	–	–	4.1	NC(=O)c1ccc[n+]([C@H]2O[C@H](COP(=O)(O)OP(=O)(O)OC[C@H]3O[C@@H](n4cnc5c(N)ncnc54)[C@H](O)[C@@H]3O)[C@@H](O)[C@H]2N)c1
